This is an account of results in ChEMBL document CHEMBL1139976, “Liver X receptor antagonists with a phthalimide skeleton derived from thalidomide-related glucosidase inhibitors” (Bioorg Med Chem Lett, 2007).

Activity calls are given as the source filed them. The calls are words filed in the database; no cut-off is given here.

The species named for data set [1] is Homo sapiens. The data set is described as follows: Inhibition of dipeptidylpeptidase 4.
The species entered for data set [2] is Homo sapiens. Put plainly: Inhibition of maltase.
Data set [3] is described as follows: Inhibition of alpha glucosidase. Further details: species or system Homo sapiens. The gist of the method:
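The enzyme (25 mU/mL) was preincubated with a range of compound concentrations in 10 mM phosphate buffer, pH 7.2, at 37 °C for 10 min. p-Nitrophenyl-alpha-D-glucopyranoside was then added to 0.16 mM final and incubated 30 min at 37 °C. The reaction was basified with 0.5 M Na2CO3 and released p-nitrophenol read at 400 nm. IC50 values were derived.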

The subject of the next data set is HEK293. Put plainly: Cytotoxicity against HEK293 cells at 100 uM. Type of data set: cell-based. As to conditions: human, hek293, 100 µM.
The target of data set [4] is T1, Oxysterols receptor LXR-alpha (Homo sapiens) (UniProt Q13133).
T1 sequence (whole entry): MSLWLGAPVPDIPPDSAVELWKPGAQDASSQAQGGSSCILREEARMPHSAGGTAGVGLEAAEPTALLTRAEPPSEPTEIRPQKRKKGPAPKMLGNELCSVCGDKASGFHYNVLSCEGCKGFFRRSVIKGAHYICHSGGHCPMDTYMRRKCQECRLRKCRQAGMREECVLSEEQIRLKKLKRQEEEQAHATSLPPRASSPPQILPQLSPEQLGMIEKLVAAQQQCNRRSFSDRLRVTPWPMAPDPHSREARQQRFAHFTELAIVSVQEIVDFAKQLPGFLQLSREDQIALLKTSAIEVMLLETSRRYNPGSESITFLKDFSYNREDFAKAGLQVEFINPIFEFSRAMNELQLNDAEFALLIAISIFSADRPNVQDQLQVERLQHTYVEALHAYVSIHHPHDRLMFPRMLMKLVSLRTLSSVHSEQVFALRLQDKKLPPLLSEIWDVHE
Put plainly: Antagonist activity at human recombinant LXRalpha expressed in HEK293 cells assessed as inhibition of T0901317-induced transcriptional activation at 100 uM by luciferase assay. Type of data set: functional, cell-based. In a few lines: (§1)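 GAL4 DNA-binding domain fused to human LXR (alpha or beta) as receptor plasmid, TK-MH100x4-LUC reporter, and CMX beta-galactosidase for normalization. HEK293 cells in DMEM with 5% FBS, 37 °C, 5% CO2. Transfected by calcium phosphate coprecipitation. Compounds added 8 h post-transfection together with 0.1 µM T0901317, whose response alone was set as 100%. Luciferase read on a luminometer. Three repeats, normalized averages.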

Data set [5] addresses T2, Oxysterols receptor LXR-beta (Homo sapiens) (UniProt P55055).
T2 sequence (whole entry): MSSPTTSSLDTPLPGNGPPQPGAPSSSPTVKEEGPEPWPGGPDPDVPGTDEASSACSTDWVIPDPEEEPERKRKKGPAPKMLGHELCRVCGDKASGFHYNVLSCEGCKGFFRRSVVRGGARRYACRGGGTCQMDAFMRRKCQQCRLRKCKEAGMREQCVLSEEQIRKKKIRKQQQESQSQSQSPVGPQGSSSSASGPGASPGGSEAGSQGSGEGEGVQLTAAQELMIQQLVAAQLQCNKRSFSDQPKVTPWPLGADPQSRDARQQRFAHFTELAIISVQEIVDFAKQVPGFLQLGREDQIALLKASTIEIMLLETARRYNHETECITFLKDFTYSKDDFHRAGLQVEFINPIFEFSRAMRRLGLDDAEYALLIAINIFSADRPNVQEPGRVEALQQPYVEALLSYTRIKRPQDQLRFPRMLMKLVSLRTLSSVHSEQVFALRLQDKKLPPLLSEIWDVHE
The data set is described as follows: Antagonist activity at human recombinant LXRbeta expressed in HEK293 cells assessed as inhibition of T0901317-induced transcriptional activation at 100 uM by luciferase assay. The data set is classed as functional, cell-based. The gist of the method:
as §1

Data set [6] has as its target T3, Oxysterols receptor LXR-beta (Homo sapiens, UniProt P55055).
T3 sequence (P55055 whole entry): T2 sequence (whole entry)
The data set is described as follows: Antagonist activity at human recombinant LXRbeta expressed in HEK293 cells assessed as inhibition of T0901317-induced transcriptional activation by luciferase assay. Type of data set: functional, cell-based.

The target of data set [7] is T4, Oxysterols receptor LXR-alpha (Homo sapiens, UniProt Q13133).
T4 sequence (Q13133 whole entry): T1 sequence (whole entry)
The data set is described as follows: Antagonist activity at human recombinant LXRalpha expressed in HEK293 cells assessed as inhibition of T0901317-induced transcriptional activation by luciferase assay. Type of data set: functional, cell-based.

A word on the IC50: it is the concentration at which inhibition is half-maximal. Take `O=C1c2ccccc2C(=O)N1c1ccccc1CCc1ccccc1`: the result in the data set listed under Homo sapiens [1] and in the data set filed under Homo sapiens [2] was inactive. The compound further registered an IC50 in data set [3] of 16.2 µM. The same compound yielded an Activity in the data set with HEK293 of 48%.

In general, inhibition refers to the drop in the measured response relative to a control, in per cent. In data set [3], `O=C1c2c(Cl)c(Cl)c(Cl)c(Cl)c2C(=O)N1CCCCCc1ccccc1` returned an IC50 of 3.5 µM. Moreover, the inhibition in data set [4] came out at 42%; in data set [5], 3%.

As for `CC(C)c1cccc(C(C)C)c1N1C(=O)c2ccccc2C1=S`, the result in the data set listed under Homo sapiens [1] and in the data set listed under Homo sapiens [2] was Active. Further, the half-maximal inhibitory concentration (IC50) in data set [3] was 8 µM. In addition, the inhibition in data set [4] came to 94%; in data set [5], 92%. Besides, in the data set on HEK293, the Activity is on record as 73%.

Compound `O=C1c2c(Cl)c(Cl)c(Cl)c(Cl)c2C(=O)N1CCCc1ccccc1` yielded a 50% inhibitory concentration (IC50) in data set [3] of 4.5 µM. The inhibition came to 59% in data set [4] and 52% in data set [5].

In data set [3], `CC(C)c1cccc(C(C)C)c1N1C(=O)c2c(Cl)c(Cl)c(Cl)c(Cl)c2C1=O` showed an IC50 of 2.4 µM. Also, the inhibition came to 61% in data set [4] and 49% in data set [5].

In the case of `O=C1c2c(Cl)c(Cl)c(Cl)c(Cl)c2C(=O)N1CCCCc1ccccc1`, the IC50 in data set [3] was 2 µM. Also, the inhibition was 53% in data set [4] and 49% in data set [5].

In data set [3], `O=C1c2c(Cl)c(Cl)c(Cl)c(Cl)c2C(=O)N1Cc1ccccc1` returned an IC50 of 10.9 µM. The values for the inhibition in data set [4] and in data set [5] were 60% and 51%, respectively.

Turning to `O=C1c2ccc(Cl)cc2C(=O)N1CCCCc1ccccc1`, the figures for the inhibition in data set [4] and in data set [5] were 66% and 45%, respectively.

In the case of `O=C1c2c(Cl)c(Cl)c(Cl)c(Cl)c2C(=O)N1c1ccccc1`, half-maximal inhibition in data set [3] (IC50) required 2.6 µM. For the same compound, the outcome in data set [4] and in data set [5] was inactive.

For the compound `CCCCCCc1ccccc1N1C(=O)c2ccccc2C1=O`, the outcome in the data set listed under Homo sapiens [1] and in the data set filed under Homo sapiens [2] was inactive. The IC50 in data set [3] turned out to be 24.7 µM; in data set [6], 65 µM; in data set [7] it was 13 µM. Further, in the data set with HEK293, the Activity was 57%.

As for `O=C1c2cc(Cl)c(Cl)cc2C(=O)N1CCCCc1ccccc1`, the inhibition in data set [4] was determined as 50%; in data set [5] it was 35%.

`O=C1c2c(Cl)c(Cl)c(Cl)c(Cl)c2C(=O)N1CCCCCCCCCCc1ccccc1` displayed an IC50 in data set [3] of 6.8 µM. Moreover, the result in data set [4] and in data set [5] was inactive.

`O=C1c2c(Cl)c(Cl)c(Cl)c(Cl)c2C(=O)N1CCc1ccccc1` had an IC50 in data set [3] of 6 µM. Besides, the inhibition in data set [4] and in data set [5] was 38% throughout.
